Measurements as given in ChEMBL document CHEMBL1154473, “Synthesis, antitumor evaluation and DNA binding studies of novel amidino-benzimidazolyl substituted derivatives of furyl-phenyl- and thienyl-phenyl-acrylates, naphthofurans and naphthothiophenes” (Eur J Med Chem, 2008).

Legend:
DNA [1] = assay: Binding affinity to calf thymus DNA assessed as relative fluorescence intensity by fluorescence emission spectra analysis relative to control; type: nucleic-acid assay; conditions: Bos taurus
Summary of the method: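 Fluorimetric titration: portions of ct-DNA (phosphate concentration determined spectroscopically; sonicated, filtered) added to compound in sodium cacodylate buffer pH 7.0, I = 0.05 mol dm-3; excitation 360–374 nm depending on compound to avoid inner filter effects, emission monitored at 400 nm; data corrected for dilution; fluorescence change expressed versus compound/ct-DNA ratio r.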

DNA [2] = assay: Binding affinity to calf thymus DNA assessed as hypochromic effect by UV-vis spectra analysis; type: nucleic-acid assay; set-up: concentration or dose not given beside the values; conditions: Bos taurus
DNA [3] = assay: Binding affinity to calf thymus DNA in sodium cacodylate buffer at compound/DNA ratio < 0.1 pH 7 by fluorimetric titration; type: nucleic-acid assay; conditions: Bos taurus
Summary of the method: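 Compound solution in sodium cacodylate buffer (pH 7.0, I = 0.05 mol dm⁻³) titrated with portions of ct-DNA (6.31 × 10⁻³ mol dm⁻³), data corrected for dilution. Excitation at 360–374 nm, chosen per compound to avoid inner filter effects, with emission monitored at 400 nm. Ks and n obtained by non-linear least-squares Scatchard fitting of data at r < 0.1.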

DNA [4] = assay: Binding affinity to calf thymus DNA in sodium cacodylate buffer assessed as melting temperature at compound/DNA ratio 0.1 at pH 7; type: nucleic-acid assay; conditions: Bos taurus
Summary of the method: (§1)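 ct-DNA dissolved in sodium cacodylate buffer (I = 0.05 mol dm⁻³, pH 7), sonicated, filtered, with concentration taken spectroscopically as phosphate. Absorbance at 260 nm followed against temperature, heating 1 °C/min. Ligand absorbance subtracted and scale normalized. Tm taken as transition midpoint from first-derivative maximum or tangent method. ΔTm = Tm(complex) − Tm(free DNA). Error ±0.5 °C.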

[5] = Antiproliferative activity against human WI38 cells after 72 hrs by MTT assay; type: cell-based; conditions: WI-38, 72 h
Summary of the method: (§2)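 Cells seeded on day 0 at 1–3 × 10⁴ cells/ml, density set by each line's doubling time. Compounds added in five 10-fold dilutions (10⁻⁸–10⁻⁴ M), freshly prepared on test day, with DMSO solvent control matched to working concentrations. Incubated 72 h, then MTT read-out of dehydrogenase activity in viable cells gives percentage of growth. Four parallel samples per point, three independent experiments.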

HeLa = assay: Antiproliferative activity against human HeLa cells after 72 hrs by MTT assay; type: functional, cell-based; summary of the method: as §2
MIA PaCa-2 = assay: Antiproliferative activity against human MIAPaCa2 cells after 72 hrs by MTT assay; type: functional, cell-based; conditions: MIA PaCa-2, 72 h; summary of the method: as §2
SW-620 = assay: Antiproliferative activity against human SW620 cells after 72 hrs by MTT assay; type: functional, cell-based; conditions: SW-620, 72 h; summary of the method: as §2
MCF7 = assay: Antiproliferative activity against human MCF7 cells after 72 hrs by MTT assay; type: functional, cell-based; conditions: MCF7, 72 h; summary of the method: as §2
NCI-H460 = assay: Antiproliferative activity against human H460 cells after 72 hrs by MTT assay; type: functional, cell-based; conditions: NCI-H460, 72 h; summary of the method: as §2
DNA [6] = assay: Binding affinity to calf thymus DNA in sodium cacodylate buffer assessed as melting temperature at compound/DNA ratio 0.2 at pH 7; type: nucleic-acid assay; conditions: Bos taurus; summary of the method: as §1
DNA [7] = assay: Binding affinity to calf thymus DNA in sodium cacodylate buffer assessed as melting temperature at compound/DNA ratio 0.3 at pH 7; type: nucleic-acid assay; conditions: Bos taurus; summary of the method: as §1
DNA [8] = assay: Binding affinity to calf thymus DNA in sodium cacodylate buffer at compound/DNA ratio 0.5 pH 7 by fluorimetric titration; type: nucleic-acid assay; conditions: Bos taurus

CCOC(=O)c1cc2oc(-c3nc4cc(C(=N)NC(C)C)ccc4[nH]3)cc2c2cc(C#N)ccc12
Flu intensity (DNA [1]): 282 a.u. | Activity (DNA [2]): 10% | log Ks (DNA [3]): 5 | ΔTm (DNA [4]): 1 °C | IC50 [5]: > 100 µM | IC50 (HeLa): 72 µM | IC50 (MIA PaCa-2): 61 µM | IC50 (SW-620): 85 µM | IC50 (MCF7): 6 µM | IC50 (NCI-H460): > 100 µM | ΔTm (DNA [6]): 1.4 °C | ΔTm (DNA [7]): 1.6 °C

COC(=O)c1cc2oc(-c3nc4cc(C(=N)NC(C)C)ccc4[nH]3)cc2c2ccccc12
Flu intensity (DNA [1]): 790 a.u. | Activity (DNA [2]): 51% | log Ks (DNA [3]): 4.2 | ΔTm (DNA [4]): 1.8 °C | IC50 [5]: > 100 µM | IC50 (HeLa): 18 µM | IC50 (MIA PaCa-2): 21 µM | IC50 (SW-620): 35 µM | IC50 (MCF7): 1 µM | IC50 (NCI-H460): 18 µM | ΔTm (DNA [6]): 2.6 °C | ΔTm (DNA [7]): 3.8 °C

COC(=O)/C(=C/c1ccc(-c2nc3cc(C(=N)NC(C)C)ccc3[nH]2)s1)c1ccccc1
Flu intensity (DNA [1]): 232 a.u. | Activity (DNA [2]): 18% | ΔTm (DNA [4]): 1.7 °C | IC50 [5]: > 100 µM | IC50 (HeLa): 30 µM | IC50 (MIA PaCa-2): 13 µM | IC50 (SW-620): 62 µM | IC50 (MCF7): 1 µM | IC50 (NCI-H460): 37 µM | ΔTm (DNA [6]): 2.3 °C | ΔTm (DNA [7]): 2.7 °C

CCOC(=O)/C(=C/c1ccc(-c2nc3cc(C(=N)NC(C)C)ccc3[nH]2)o1)c1ccc(C#N)cc1
Flu intensity (DNA [1]): 161 a.u. | Activity (DNA [2]): 10% | ΔTm (DNA [4]): 0.6 °C | IC50 [5]: 36 µM | IC50 (HeLa): 28 µM | IC50 (MIA PaCa-2): 21 µM | IC50 (SW-620): 62 µM | IC50 (MCF7): 2 µM | IC50 (NCI-H460): 31 µM | ΔTm (DNA [6]): 0.8 °C | ΔTm (DNA [7]): 1.3 °C | log Ks (DNA [8]): 5.6

COC(=O)c1cc2sc(-c3nc4cc(C(=N)NC(C)C)ccc4[nH]3)cc2c2ccccc12
Flu intensity (DNA [1]): 916 a.u. | Activity (DNA [2]): 15% | log Ks (DNA [3]): 4.7 | ΔTm (DNA [4]): 3.9 °C | IC50 [5]: 71 µM | IC50 (HeLa): 15 µM | IC50 (MIA PaCa-2): 16 µM | IC50 (SW-620): 29 µM | IC50 (MCF7): 2 µM | IC50 (NCI-H460): 24 µM | ΔTm (DNA [6]): 4.9 °C | ΔTm (DNA [7]): 5.8 °C

COC(=O)/C(=C/c1ccc(-c2nc3cc(C(=N)NC(C)C)ccc3[nH]2)o1)c1ccccc1
Flu intensity (DNA [1]): 147 a.u. | Activity (DNA [2]): 8% | ΔTm (DNA [4]): 0 °C | IC50 [5]: 13 µM | IC50 (HeLa): 17 µM | IC50 (MIA PaCa-2): 19 µM | IC50 (SW-620): 14 µM | IC50 (MCF7): 9 µM | IC50 (NCI-H460): 13 µM | ΔTm (DNA [6]): 0 °C | ΔTm (DNA [7]): 0 °C
